Results reported in ChEMBL document CHEMBL1152447, “Benzothiopyranoindole-based antiproliferative agents: synthesis, cytotoxicity, nucleic acids interaction, and topoisomerases inhibition properties” (J Med Chem, 2009).
Calls of active or inactive are those of the source. No cut-off for these calls is given here.

What was measured:
HeLa = experiment: Cytotoxicity against human HeLa cells after 72 hrs by trypan blue assay; assay type: functional, cell-based
How it was run: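 HeLa cells grown in Nutrient Mixture F-12 with 10% heat-inactivated FCS at 37 °C, 5% CO2. Seeded at 4 × 10^4 per well for 24 h, then medium replaced with fresh medium containing test agents for 72 h. Viability by trypan blue. IC50 is the concentration reducing cell number by 50% versus control.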

HL-60 [1] = experiment: Cytotoxicity against human HL60 cells after 72 hrs by trypan blue assay; assay type: functional, cell-based; settings: HL-60, 72 h
How it was run: (§1)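 Cells seeded at 4 × 10^4 per well and cultured 24 h at 37 °C in 5% CO2. Test agents then added to the complete medium for a further 72 h. Viable cells counted by trypan blue. IC50 is the concentration giving 50% fewer cells than control cultures. HL-60 grown in RPMI 1640 + 15% heat-inactivated FCS; HL-60/MX2 grown in RPMI 1640 + 10% heat-inactivated FCS.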

[2] = target: DNA topoisomerase 2-alpha (Homo sapiens) (UniProt P11388); experiment: Inhibition of human recombinant topoisomerase 2 relaxation activity assessed as supercoiled pBR322 DNA at 8 uM
How it was run: (§2)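 Human recombinant topoisomerase IIα (1 U) relaxation of supercoiled pBR322 (0.25 μg) with compound, 60 min at 37 °C. Stopped with SDS/proteinase K (50 μg/mL, 30 min, 37 °C). Products separated on 1% agarose, stained with ethidium bromide 1 μg/mL, UV imaging. Inhibition judged by retained supercoiled DNA. Gels representative of three experiments.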

[3] = Stabilization of supercoiled pBR322 DNA-human recombinant topoisomerase 2 complex assessed as reduction in linear DNA formation at 8 uM
Nucleic Acid = experiment: Binding affinity to salmon testes DNA assessed as negative dichroic signal at 0.04 drug to DNA ratio by LD spectra; assay type: nucleic-acid assay; settings: Salmonidae
How it was run: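 LD spectra of salmon testes DNA (1.9 × 10^-3 M) in ETN buffer (10 mM TRIS, 10 mM NaCl, 1 mM EDTA, pH 7) at 25 °C over several [drug]/[DNA] ratios. Orientation by shear gradient of 500-700 rpm; each spectrum accumulated four times.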

[4] = target: DNA topoisomerase 2-alpha (Homo sapiens) (UniProt P11388); experiment: Inhibition of human recombinant topoisomerase 2 relaxation activity assessed as supercoiled pBR322 DNA at 2.5 uM; how it was run: as §2
[5] = target: DNA topoisomerase 2-alpha (Homo sapiens) (UniProt P11388); experiment: Inhibition of human recombinant topoisomerase 2 relaxation activity assessed as supercoiled pBR322 DNA at 5 uM; how it was run: as §2
[6] = target: DNA topoisomerase 2-alpha (Homo sapiens) (UniProt P11388); experiment: Inhibition of human recombinant topoisomerase 2 relaxation activity assessed as supercoiled pBR322 DNA; how it was run: as §2
[7] = Stabilization of supercoiled pBR322 DNA-human recombinant topoisomerase 2 complex assessed as reduction in linear DNA formation
[8] = target: DNA topoisomerase 2-alpha (Homo sapiens) (UniProt P11388); experiment: Inhibition of human recombinant topoisomerase 2-mediated end-labeled DNA cleavage in absence of ATP at 5 uM
[9] = target: DNA topoisomerase 2-alpha (Homo sapiens) (UniProt P11388); experiment: Inhibition of human recombinant topoisomerase 2-mediated end-labeled DNA cleavage in absence of ATP at 200 uM
[10] = Stabilization of supercoiled pBR322 DNA-human recombinant topoisomerase 2 complex assessed as reduction in linear DNA formation at 5 uM
[11] = Stabilization of supercoiled pBR322 DNA-human recombinant topoisomerase 2 complex assessed as reduction in linear DNA formation at 10 uM
[12] = Stabilization of supercoiled pBR322 DNA-human recombinant topoisomerase 2 complex assessed as reduction in linear DNA formation at 20 uM
[13] = Cytotoxicity against human mitoxantrone-resistant HL60/MX2 cells after 72 hrs by trypan blue assay; assay type: functional, cell-based; settings: HL60/MX2, 72 h; how it was run: as §1
[14] = target: T1, Topoisomerase I (Bos taurus) (UniProt Q2HPH0); experiment: Inhibition of calf thymus topoisomerase 1-mediated supercoiled pBR322DNA relaxation activity
T1 sequence (whole entry): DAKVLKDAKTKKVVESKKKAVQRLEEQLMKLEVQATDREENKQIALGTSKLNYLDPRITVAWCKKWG
How it was run: (§3)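 Calf thymus topoisomerase I (2 U) incubated with supercoiled pBR322 (0.25 μg) and compound for 60 min at 37 °C. Stopped with SDS stop buffer plus 50 μg/mL proteinase K for 30 min at 37 °C. Run on 1% agarose, stained with ethidium bromide 1 μg/mL in TAE, imaged under UV. Gels representative of three experiments.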

[15] = target: T1, Topoisomerase I (Bos taurus); experiment: Inhibition of calf thymus topoisomerase 1-mediated supercoiled pBR322DNA relaxation activity at 10 uM; how it was run: as §3
HL-60 [16] = experiment: Ratio of IC50 for mitoxantrone-resistant human HL60/MX2 cells to IC50 for human HL60 cells

DNA topoisomerase 2-alpha (Homo sapiens), sequence (P11388 whole entry): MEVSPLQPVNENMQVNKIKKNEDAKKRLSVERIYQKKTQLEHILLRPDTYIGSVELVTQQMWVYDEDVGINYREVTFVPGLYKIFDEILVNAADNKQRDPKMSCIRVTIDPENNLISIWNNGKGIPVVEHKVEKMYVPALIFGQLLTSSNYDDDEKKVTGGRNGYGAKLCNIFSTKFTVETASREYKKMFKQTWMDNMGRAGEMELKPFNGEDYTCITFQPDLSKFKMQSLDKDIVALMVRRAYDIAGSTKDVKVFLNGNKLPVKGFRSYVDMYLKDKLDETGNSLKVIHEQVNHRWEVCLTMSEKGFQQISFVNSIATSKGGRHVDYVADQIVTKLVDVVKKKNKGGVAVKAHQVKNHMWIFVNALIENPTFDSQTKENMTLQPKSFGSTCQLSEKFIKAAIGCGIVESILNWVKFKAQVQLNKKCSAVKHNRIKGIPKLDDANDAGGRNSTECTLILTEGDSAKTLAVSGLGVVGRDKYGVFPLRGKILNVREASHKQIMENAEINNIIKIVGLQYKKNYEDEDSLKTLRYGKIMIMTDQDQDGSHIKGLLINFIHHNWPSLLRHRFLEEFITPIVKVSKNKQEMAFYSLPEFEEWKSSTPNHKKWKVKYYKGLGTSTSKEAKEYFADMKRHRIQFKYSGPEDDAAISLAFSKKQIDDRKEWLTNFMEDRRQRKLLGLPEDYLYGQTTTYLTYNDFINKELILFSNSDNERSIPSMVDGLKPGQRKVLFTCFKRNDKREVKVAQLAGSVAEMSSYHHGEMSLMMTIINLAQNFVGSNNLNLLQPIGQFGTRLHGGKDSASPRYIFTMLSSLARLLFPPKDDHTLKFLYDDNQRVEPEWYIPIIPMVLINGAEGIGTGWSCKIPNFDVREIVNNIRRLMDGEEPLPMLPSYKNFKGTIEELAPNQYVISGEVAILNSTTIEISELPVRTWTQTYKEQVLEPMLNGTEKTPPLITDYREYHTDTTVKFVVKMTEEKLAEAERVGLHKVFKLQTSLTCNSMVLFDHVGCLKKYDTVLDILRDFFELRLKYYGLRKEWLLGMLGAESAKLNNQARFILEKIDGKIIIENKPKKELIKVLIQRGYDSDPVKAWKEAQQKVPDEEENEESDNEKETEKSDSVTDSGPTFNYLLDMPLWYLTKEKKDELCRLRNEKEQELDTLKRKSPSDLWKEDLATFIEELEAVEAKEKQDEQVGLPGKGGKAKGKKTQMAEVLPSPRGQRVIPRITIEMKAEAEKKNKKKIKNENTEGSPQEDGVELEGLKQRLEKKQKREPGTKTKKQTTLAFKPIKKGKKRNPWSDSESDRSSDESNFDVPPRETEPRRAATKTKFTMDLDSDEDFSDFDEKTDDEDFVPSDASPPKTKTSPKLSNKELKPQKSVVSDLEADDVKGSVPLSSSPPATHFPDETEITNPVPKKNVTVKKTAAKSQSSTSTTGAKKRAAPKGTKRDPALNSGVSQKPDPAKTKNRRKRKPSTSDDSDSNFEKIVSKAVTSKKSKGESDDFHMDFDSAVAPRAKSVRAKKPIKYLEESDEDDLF

SMILES	IC50 (HeLa) [nM]	IC50 (HL-60 [1]) [nM]	also measured
CN(C)CCCn1c2ccccc2c2sc3cc(Cl)ccc3c(=O)c21	14000	7190	–
O=c1c2ccc(Cl)cc2sc2c1[nH]c1ccccc12	> 20000	> 20000	–
COc1cc(NS(C)(=O)=O)ccc1Nc1c2ccccc2nc2ccccc12	–	–	Activity [2]: Active; Activity [3]: Active
CCN(CC)CCn1c2ccccc2c2sc3cc(Cl)ccc3c(=O)c21	4330	3210	–
COc1ccc2c(=O)c3c(sc2c1)c1cc(OC)ccc1n3CCCN(C)C	2600	1350	–
COc1ccc2c(=O)c3c(sc2c1)c1cc(Cl)ccc1n3CCCN(C)C	1850	1070	–
Cc1c2ccncc2c(C)c2c1[nH]c1ccccc12 [ELLIPTECINE]	290	660	–
CCN(CC)CCCn1c2ccc(OC)cc2c2sc3cc(OC)ccc3c(=O)c21	2500	1500	–
CCN(CC)CCn1c2ccccc2c2sc3cc(OC)ccc3c(=O)c21	2700	1800	Activity (Nucleic Acid): Active; Activity [4]: Active
COc1ccc2c(=O)c3[nH]c4ccccc4c3sc2c1	> 20000	> 20000	Activity (Nucleic Acid): Active; Activity [4]: Active
COc1ccc2c(=O)c3c(sc2c1)c1cc(OC)ccc1n3CCN(C)C	2150	660	Activity [5]: Active; Activity [6]: Dose-dependent effect; Activity [4]: Active; Activity [7]: inactive; Activity [8]: Active; Activity [9]: Active
COc1ccc2c(=O)c3[nH]c4ccc(Cl)cc4c3sc2c1	> 20000	> 20000	–
CCN(CC)CCn1c2ccc(Cl)cc2c2sc3cc(OC)ccc3c(=O)c21	1120	710	–
COc1ccc2c(=O)c3c(sc2c1)c1cc(Cl)ccc1n3CCN(C)C	1820	1170	–
COc1ccc2c(=O)c3c(sc2c1)c1ccccc1n3CCCN(C)C	2900	1900	Activity [4]: Active
COc1ccc2c(=O)c3c(sc2c1)c1ccccc1n3CCN(C)C	1300	410	Activity [5]: Active; Activity [6]: Dose-dependent effect; Activity (Nucleic Acid): Active; Activity [10]: Active; Activity [4]: Active; Activity [11]: Active; Activity [12]: Active; IC50 [13]: 2350 nM; Activity [14]: Dose-dependent effect; Activity [15]: Active; Ratio IC50 (HL-60 [16]): 6
CCN(CC)CCCn1c2ccccc2c2sc3cc(OC)ccc3c(=O)c21	3900	2400	Activity (Nucleic Acid): Active; Activity [4]: Active
CCN(CC)CCn1c2ccc(OC)cc2c2sc3cc(OC)ccc3c(=O)c21	2300	1100	–
CCN(CC)CCCn1c2ccc(Cl)cc2c2sc3cc(OC)ccc3c(=O)c21	1680	1020	–
COc1ccc2c(=O)c3[nH]c4ccc(OC)cc4c3sc2c1	> 20000	> 20000	–
CCN(CC)CCCn1c2ccccc2c2sc3cc(Cl)ccc3c(=O)c21	2910	2640	–
CN(C)CCn1c2ccccc2c2sc3cc(Cl)ccc3c(=O)c21	1530	1310	–
